Reference: ChEMBL document CHEMBL4196125, “Identification of N-Benzyl 3,5-Dinitrobenzamides Derived from PBTZ169 as Antitubercular Agents” (ACS Med Chem Lett, 2018)
Values after ≈ are worked out from the molar mass of the structure shown. Active and inactive are the calls of the source. The rule behind the calls is not given here.

Key:
[1] = test system: Mycobacterium tuberculosis; assay: Antitubercular activity against drug-sensitive Mycobacterium tuberculosis H37Rv ATCC 27294 measured after 7 days by microplate alamar blue assay; assay type: functional; details: for MIC90: H37Rv ATCC 27294, 168 h
Procedure, shortened: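 Microplate Alamar Blue Assay against strain H37Rv ATCC27294. MIC is the lowest concentration giving more than 90% reduction in fluorescence relative to the mean of replicate bacterium-only controls.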

Mus musculus = assay: Acute toxicity in mouse assessed as survival at 500 mg/kg, po administered as single dose measured for 7 days; assay type: organism-based; details: in vivo, 168 h
[2] = Tmax in mouse at 50 mg/kg, po administered as single dose; assay type: ADME, organism-based; details: in vivo
Procedure, shortened: (§1)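 Mice (n = 3) received one oral 50 mg/kg dose; plasma levels were followed to derive T1/2 (h), Tmax (h), Cmax (ng/mL) and AUC0-∞ (h·ng/mL).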

[3] = Cmax in mouse at 50 mg/kg, po administered as single dose; assay type: ADME, organism-based; parameters: dose 50 mg/kg, route oral; details: in vivo; procedure, shortened: as §1
[4] = AUC (0 to infinity) in mouse at 50 mg/kg, po administered as single dose; assay type: ADME, organism-based; parameters: dose 50 mg/kg, route oral, time infinity; details: in vivo; procedure, shortened: as §1
[5] = Half life in mouse at 50 mg/kg, po administered as single dose; assay type: ADME, organism-based; details: in vivo; procedure, shortened: as §1

| Structure (SMILES) | MIC90 [1] | also measured |
| --- | --- | --- |
| O=C(NCc1ccc(N2CC3CCCCC3C2)cc1)c1cc([N+](=O)[O-])cc(C(F)(F)F)c1 (stereo not drawn) | 0.5 µg/mL (≈ 1.12 µM) |  |
| COc1ccc(OCCNC(=O)c2cc([N+](=O)[O-])cc(C(F)(F)F)c2)cc1 | 1 µg/mL (≈ 2.6 µM) |  |
| O=C(NCc1ccc(N2CCCCC2)cc1)c1cc([N+](=O)[O-])cc([N+](=O)[O-])c1 | 2 µg/mL (≈ 5.2 µM) |  |
| O=C(NCc1ccc(N2CCCCC2)cc1)c1cc([N+](=O)[O-])cc(C(F)(F)F)c1 | 0.25 µg/mL (≈ 0.614 µM) |  |
| O=c1nc(N2CCN(CC3CCCCC3)CC2)sc2c([N+](=O)[O-])cc(C(F)(F)F)cc12 [MACOZINONE] | 0.0625 µg/mL (≈ 0.137 µM) |  |
| O=C(NCCNc1ccc(Br)cc1)c1cc([N+](=O)[O-])cc(C(F)(F)F)c1 |  | Activity [1]: Active |
| O=C(NCc1ccc(N2CCN(c3ccc(F)cc3)CC2)cc1)c1cc([N+](=O)[O-])cc([N+](=O)[O-])c1 | 0.0625 µg/mL (≈ 0.13 µM) | Activity (Mus musculus): Non-Toxic; Tmax [2]: 1.08 h; Cmax [3]: 15 ng/mL; AUC(0-inf) [4]: 219 ng·h/mL; half-life [5]: 13.6 h |
| O=C(NCc1ccc(N2CCOCC2)cc1)c1cc([N+](=O)[O-])cc([N+](=O)[O-])c1 | > 8 µg/mL |  |
| O=C(NCc1ccc(N2CCC(C(F)(F)F)CC2)cc1)c1cc([N+](=O)[O-])cc([N+](=O)[O-])c1 | 0.0625 µg/mL (≈ 0.138 µM) | Activity (Mus musculus): Non-Toxic; Tmax [2]: 0.92 h; Cmax [3]: 1720 ng/mL; AUC(0-inf) [4]: 5600 ng·h/mL; half-life [5]: 3.63 h |
| CC(C)N1CCN(c2ccc(CNC(=O)c3cc([N+](=O)[O-])cc(C(F)(F)F)c3)cc2)CC1 | 8 µg/mL (≈ 17.8 µM) |  |
| O=C(NCc1ccc(N2CCN(c3ccccn3)CC2)cc1)c1cc([N+](=O)[O-])cc(C(F)(F)F)c1 | 1 µg/mL (≈ 2.06 µM) |  |
| O=C(NCc1ccc(N2CCSCC2)cc1)c1cc([N+](=O)[O-])cc(C(F)(F)F)c1 | 0.125 µg/mL (≈ 0.294 µM) |  |
| O=C(NCCNc1ccc([N+](=O)[O-])cc1)c1cc([N+](=O)[O-])cc(C(F)(F)F)c1 |  | Activity [1]: Active |
| O=C(NCc1ccc(N2CCN(c3ccc(F)cc3)CC2)cc1)c1cc([N+](=O)[O-])cc(C(F)(F)F)c1 | 0.5 µg/mL (≈ 0.995 µM) |  |
| O=C(NCCN1CCN(c2ccccc2)CC1)c1cc([N+](=O)[O-])cc(C(F)(F)F)c1 |  | Activity [1]: Active |
| O=C(NCc1ccc(N2CCN(c3ccccn3)CC2)cc1)c1cc([N+](=O)[O-])cc([N+](=O)[O-])c1 | 1 µg/mL (≈ 2.16 µM) |  |

| Structure (SMILES) | MIC90 [1] | also measured |
| --- | --- | --- |
| CN1CCN(c2ccc(CNC(=O)c3cc([N+](=O)[O-])cc(C(F)(F)F)c3)cc2)CC1 | > 8 µg/mL |  |
| O=C(NCCN1CCN(CC2CCCCC2)CC1)c1cc([N+](=O)[O-])cc(C(F)(F)F)c1 | 0.0781 to 4 µg/mL (≈ 0.177 to 9.04 µM) |  |
| O=C(NCc1ccc(N2CCSCC2)cc1)c1cc([N+](=O)[O-])cc([N+](=O)[O-])c1 | 0.0625 µg/mL (≈ 0.155 µM) | Activity (Mus musculus): Non-Toxic; Tmax [2]: 2.75 h; Cmax [3]: 19 ng/mL; AUC(0-inf) [4]: 41.1 ng·h/mL; half-life [5]: 3.3 h |
| O=C(NCc1ccc(N2CCC(c3ccc(OC(F)(F)F)cc3)CC2)cc1)c1cc([N+](=O)[O-])cc(C(F)(F)F)c1 | 0.5 µg/mL (≈ 0.881 µM) |  |
| O=C(NCc1ccc(N2CCN(c3ccncc3)CC2)cc1)c1cc([N+](=O)[O-])cc(C(F)(F)F)c1 | 8 µg/mL (≈ 16.5 µM) |  |
| O=C(NCc1ccc(N2CCC(Oc3ccc(OC(F)(F)F)cc3)CC2)cc1)c1cc([N+](=O)[O-])cc([N+](=O)[O-])c1 | 0.5 µg/mL (≈ 0.892 µM) |  |
| O=C(NCc1ccc(N2CCC(c3ccc(OC(F)(F)F)cc3)CC2)cc1)c1cc([N+](=O)[O-])cc([N+](=O)[O-])c1 | 0.0625 µg/mL (≈ 0.115 µM) | Activity (Mus musculus): Non-Toxic; Tmax [2]: 0.83 h; Cmax [3]: 366 ng/mL; AUC(0-inf) [4]: 3260 ng·h/mL; half-life [5]: 5.52 h |
| O=C(NCc1ccc(N2CCN(c3ccncc3)CC2)cc1)c1cc([N+](=O)[O-])cc([N+](=O)[O-])c1 | 2 µg/mL (≈ 4.32 µM) |  |
| CC(C)N1CCN(c2ccc(CNC(=O)c3cc([N+](=O)[O-])cc([N+](=O)[O-])c3)cc2)CC1 | 4 µg/mL (≈ 9.36 µM) |  |
| O=C(NCc1ccc(N2CC3CCCCC3C2)cc1)c1cc([N+](=O)[O-])cc([N+](=O)[O-])c1 (stereo not drawn) | 0.0625 µg/mL (≈ 0.147 µM) | Activity (Mus musculus): Non-Toxic |
| O=C(NCc1ccc(N2CCC(Oc3ccc(OC(F)(F)F)cc3)CC2)cc1)c1cc([N+](=O)[O-])cc(C(F)(F)F)c1 | 2 µg/mL (≈ 3.43 µM) |  |
| NNC(=O)c1ccncc1 [ISONIAZID] | 0.0781 µg/mL (≈ 0.569 µM) |  |
| O=C(NCc1ccc(N2CCC(C(F)(F)F)CC2)cc1)c1cc([N+](=O)[O-])cc(C(F)(F)F)c1 | 0.0625 µg/mL (≈ 0.131 µM) |  |
| O=C(NCc1ccc(N2CCOCC2)cc1)c1cc([N+](=O)[O-])cc(C(F)(F)F)c1 | > 8 µg/mL |  |
| CN1CCN(c2ccc(CNC(=O)c3cc([N+](=O)[O-])cc([N+](=O)[O-])c3)cc2)CC1 | 4 µg/mL (≈ 10 µM) |  |
| CO[C@H]1/C=C/O[C@@]2(C)Oc3c(C)c(O)c4c(O)c(c(/C=N/N5CCN(C)CC5)c(O)c4c3C2=O)NC(=O)/C(C)=C\C=C\[C@H](C)[C@H](O)[C@@H](C)[C@@H](O)[C@@H](C)[C@H](OC(C)=O)[C@@H]1C [RIFAMPIN] | 0.0781 µg/mL (≈ 0.0949 µM) |  |
